Laboratory results reported in ChEMBL document CHEMBL4513216, “Probing the Open Global Health Chemical Diversity Library for Multistage-Active Starting Points for Next-Generation Antimalarials” (ACS Infect Dis, 2020).

assay: Toxicity liver stage against HepG2, at 10uM; format: cell-based; parameters: test concentration 10 uM, cell line HepG2-A16-CD81EGFP; settings: human, HepG2-A16-CD81EGFP cells; read-out: INHIBITION
Outline: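 Uninfected HepG2-A16-CD81EGFP cells, 3 × 10^3 per well, 1536-well, plated on prespotted compound at 10 μM final, parasite-free screening media added to match infected plates; puromycin 10 μM positive, DMSO 0.5% negative; run in parallel with 48 h PbLuc assay at 37 °C, 5% CO2; viability by CellTiter-Glo luminescence, normalized to controls.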

Row | Structure (SMILES) | cytotoxicity at 10 µM [%]
1 | CCOC(=O)Cn1ccc(O)c(Cc2ccc(Cl)cc2Cl)c1=O | 4.19
2 | COc1c(Br)cc(Cl)cc1NCc1c(C)noc1C | 12.8
3 | CCOC(=O)CCCNC(=O)CN1CCN(c2ncccn2)CC1 | -13.3
4 | CN1C[C@@H](O)[C@]2(CCN(C(=O)OCc3ccccc3)C2)S1(=O)=O | -0.53
5 | O=C1CCNc2ccc(F)cc2CN1Cc1ccco1 | -1.36
6 | COC1CN(C(=O)CC(C)C)CCC(=O)N(C)c2ccccc21 (stereo unspecified) | -2.72
7 | Cn1cccc1C(CNC(=O)COc1ccc(Cl)cc1Cl)N1CCCC1 (stereo unspecified) | -8.64
8 | CC(=O)NCc1cc(-c2cccs2)n(C2CCCC2)n1 | 3.29
9 | CNC(=O)c1nc2c(s1)CCN(C(=O)c1ccccc1)CC2 | 11.1
10 | CS(=O)(=O)N1CC[C@@H]2O[C@@H](COCC(=O)N3CCCC3)CC[C@@H]21 | -0.879
11 | CC(C)NC(=O)N1CCN(C(=O)c2ccco2)CC2(CC(=O)N(C)C2)C1 (stereo unspecified) | 6.15
12 | COCC1CN(Cc2cc(C)on2)Cc2cn(C)nc21 (stereo unspecified) | -6.07
13 | Cc1cc(C(=O)N2C[C@@H]3[C@@H](C2)OCC(=O)N3CC2CC2)no1 | -10.4
14 | O=c1c2c(ncn1CCCO)nc1n2CCC1 | -3.89
15 | CCS(=O)(=O)Nc1ccn(Cc2cccc(F)c2)n1 | 6.22
16 | COC(=O)c1ccc(NS(=O)(=O)c2cnc(NC(C)=O)s2)cc1 | 9.35
17 | CSc1cccc(NC(=O)Nc2c(O)oc3ccccc3c2=O)c1 | 4.45
18 | CN(CC1(C)COC1)C(=O)c1cc(-c2ccnn2C)nc2ccccc12 | 6.57
19 | COc1ccc(CN(C)[C@@H]2CN(S(=O)(=O)C(C)C)C[C@H]2O)cc1 | 0.465
20 | COc1ccc2c(c1)C(=O)NC1(CC2)CCN(Cc2cccnc2)C1 (stereo unspecified) | 0.295
21 | COc1ccccc1N1CCC(NCc2c(C)noc2C)C1 (stereo unspecified) | 1.81
22 | O=C(Cc1cccc(F)c1F)N1CCOC(c2cccc(O)c2)C1 (stereo unspecified) | 0.0788
23 | COc1ccc(F)cc1Cn1nc(C(N)=O)ccc1=O | -2.52

Row | Structure (SMILES) | cytotoxicity at 10 µM [%]
24 | CC(NCCn1cccn1)c1ccccc1Cl (stereo unspecified) | -5.03
25 | CCCC(C)CS(=O)(=O)NCc1cccnc1OC (stereo unspecified) | -18
26 | COc1cc(NC(=O)N(C)CC2CC2)ncn1 | 7.09
27 | CNC(=O)NCCc1csc2ccccc12 | 2.22
28 | Cc1noc(C(C)Nc2ccc3oc(C)nc3c2)n1 (stereo unspecified) | 1.81
29 | COC(=O)c1ccc2c(c1)CCCN2S(=O)(=O)c1cn(C)c(C)n1 | 3.94
30 | Cc1cc(NC(=O)NCc2ccncc2)ccc1OC(C)C | -8.36
31 | CCOc1ncccc1CNS(=O)(=O)c1ccc2c(c1)CCCC(=O)N2 | 12.1
32 | NC(=O)Cn1c(SCc2noc(-c3ccsc3)n2)nnc1C1CC1 | 15.4
33 | CSCCC(NC(N)=O)C(=O)Nc1ccc(-n2cccn2)nc1 (stereo unspecified) | 4.78
34 | Cn1c(NCCN2CCCCCC2)c(C#N)c(=O)n(C)c1=O | 0.0687
35 | CCS(=O)(=O)c1ccc(N2CCC(NC(=O)C(C)SC)CC2)cc1 (stereo unspecified) | 7.99
36 | CCc1ncc2c(n1)CN(Cc1cccc3c1OCCO3)CC2 | -8.42
37 | Cc1ccc(NS(=O)(=O)c2c[nH]c3ncccc23)nc1 | 6.43
38 | Cc1cc(NS(=O)(=O)c2c[nH]c3ncccc23)no1 | -1.69
39 | CC(C)COCC(C)NC(=O)NCc1cccc(-n2cncn2)c1 (stereo unspecified) | -0.662
40 | CN(C(=O)[C@H]1CSCN1C(=O)OC(C)(C)C)C1CC1 | 15.4
41 | Cc1ccc(-c2nc(CN3CC(n4nc(C)cc4C)C3)no2)cc1 | -1.64
42 | Cc1cn2c(n1)CCC(NC(=O)CCOc1ccccc1F)C2 (stereo unspecified) | 5.27
43 | Cc1nc(C)n(CC2CCCN(Cc3nnc(C4CC4)o3)C2)n1 (stereo unspecified) | -12.9
44 | Cc1nsc(NCCNS(=O)(=O)c2cccc(Cl)c2)n1 | 5.62
45 | CN(CCc1ccncc1)C(=O)C1CSCN1C(=O)C1CCCC1 (stereo unspecified) | -7.39
46 | COc1ccccc1C(=O)N1CCCC1c1nncn1CC(C)C (stereo unspecified) | -2.96

Row | Structure (SMILES) | cytotoxicity at 10 µM [%]
47 | O=C(Nc1ccc(CCN2CCSCC2)cc1)NC1CC1 | -12.1
48 | O=C(C1CCCOC1)N1CCCCc2ccccc21 (stereo unspecified) | -5.51
49 | CSc1nc(C2CC2)nc(C)c1C(=O)NCc1ccco1 | 5.25
50 | CN(C(=O)C1CCC1)C1CCN(c2ccccc2Cl)C1=O (stereo unspecified) | -0.949
51 | COCCN1CCC(NCc2c(C(C)C)nn(C)c2N(C)C)CC1 | 11.6
52 | c1ccc(OCc2nc(CNCCn3cccn3)cs2)cc1 | 7.53
53 | CCN(Cc1ccoc1)C(=O)NC1CCN(C(=O)OC(C)(C)C)C1 (stereo unspecified) | 3.65
54 | NC(=O)N1CCCN(CCc2nc(-c3cccc(Cl)c3)no2)CC1 | 14.8
55 | Cc1ccc(C(=O)NS(C)(=O)=O)cc1S(C)(=O)=O | 4
56 | Cc1cnn(Cc2cc(F)ccc2F)c1NC(=O)C1COCCO1 (stereo unspecified) | 21.5
57 | Cc1cccc(NC(=O)N2CC(C(=O)NC(C)C)C3(CCOCC3)C2)c1 (stereo unspecified) | -75
58 | Cc1nc2c(c(N(C)C)n1)CCN(C(=O)c1ccc(N)nc1)C2 | -8.26
59 | CCN(CCOC)C(=O)c1ccc2c(c1)nc(N1CC[C@H](O)C1)n2C | -2.96
60 | CCC(O)CNc1ccc(-c2nc(CC(C)C)no2)cn1 (stereo unspecified) | -6.19
61 | Cc1ccccc1C(C(=O)N(Cc1cnn(C)c1)CC(C)C)N(C)C (stereo unspecified) | 2.66
62 | CC(C)(CN1C[C@H](Nc2ncccn2)[C@@H](C2CC2)C1)N1CCOCC1 | 5.41
63 | CCC[C@H]1CN(C(=O)c2ccc3[nH]c(CO)nc3c2)C[C@@H]1N | 3.96
64 | Cc1nc(C(C)C)sc1C(=O)N1CCC(N2CCSCC2)CC1 | -3.54
65 | O=C(O)CC[C@@H]1CN(c2ncccc2F)CC[C@@H]1N1CCOCC1 | -9.11
66 | O=C(c1ccoc1)N1CCCN(C(=O)c2ccc(C3CCCN3)s2)CC1 (stereo unspecified) | 1.27
67 | CC(Nc1ncnc2c1CCNCC2)c1nc2c(s1)CCCC2 (stereo unspecified) | 1.28
68 | O=C(CCc1cc(Cl)no1)N1CCCCC1CCN1CCOCC1 (stereo unspecified) | -9.97
69 | Clc1ccccc1OC1CN(CC2CCOC2)C1 (stereo unspecified) | -0.745

Row | Structure (SMILES) | cytotoxicity at 10 µM [%]
70 | Cc1nc2c(c(=O)n1C)CN(C(=O)C1CCCN(CC(N)=O)C1)C2 (stereo unspecified) | -6
71 | CCN1CC(C(=O)NCCc2csc(-c3ccncc3)n2)CCC1=O (stereo unspecified) | -11.3
72 | Cc1ncsc1CCN(C)C(=O)c1ncccc1O | -5.43
73 | COc1ccc(F)c(-c2ccnc(N)c2)c1 | 8.52
74 | O=C(O)CC1COCCN1Cc1ccccc1OCCc1ccccc1 (stereo unspecified) | 2.4
75 | O=C(NCCC1CN(Cc2c[nH]cn2)CCO1)Nc1ccccc1 (stereo unspecified) | -1.92
76 | CCC(=O)N1CCC2(CC1)c1nc[nH]c1CCN2S(C)(=O)=O | -11.4
77 | COc1ccccc1C1CNC(=O)c2nc(-c3ncc[nH]3)[nH]c2C1 (stereo unspecified) | -8.6
78 | c1ccc(Cc2noc(CN3CCCCC3Cn3cccn3)n2)cc1 (stereo unspecified) | -0.945
79 | Cc1csc(C2CCCCN2C(=O)c2c[nH]c(C)n2)n1 (stereo unspecified) | -33.7
80 | Cc1noc(Cl)c1CCC(=O)N1CCN(Cc2ccncc2)CC1 | -14.2
81 | Cc1nc(C)n(CC2CN(Cc3ccc4c(c3)OCCO4)CCO2)n1 (stereo unspecified) | -3.63
82 | O=C(CCc1ccccc1F)N1CCC(Nc2cccnn2)CC1 | -3.78
83 | c1cnn(CC2CN(Cc3nnc(C4CC4)o3)CCO2)c1 (stereo unspecified) | -5.09
84 | CN(C)c1ccc(C(=O)N2CCN(c3cnccn3)CC2)cn1 | -4.98
85 | Cc1ccc(CC(=O)N2CCC(Nc3ccc(C)nn3)CC2)cn1 | -4.75
86 | CC(C)c1nccn1C1CCCN(C(=O)c2cn3cccnc3n2)C1 (stereo unspecified) | -3.63
87 | Cc1cccc(OCCCN2CCC(N(C)Cc3noc(C)n3)C2)c1 (stereo unspecified) | -2.61
88 | CCN1CCN(CCNC(=O)c2sc(C)nc2C)CC1 | 0.927
89 | COCCc1noc(CN2CCCC2Cn2nc(C)cc2C)n1 (stereo unspecified) | -1.92
90 | CC(C)c1nc(C2CCCN(C(=O)c3ccc4c(c3)COC4)C2)no1 (stereo unspecified) | -7
91 | COc1ccc(CC(=O)N2CCCC2Cn2cc(C)cn2)cc1OC (stereo unspecified) | -17.9
92 | CC(C)c1nccn1C1CCCN(C(=O)c2cccc3[nH]ncc23)C1 (stereo unspecified) | -0.35

Row | Structure (SMILES) | cytotoxicity at 10 µM [%]
93 | Cc1occc1CN(C)Cc1nc2c(cnn2C)c(=O)[nH]1 | 2.11
94 | CSCCC(=O)NS(=O)(=O)c1ccc2c(c1)OCCO2 | -14.7
95 | Cc1nn(C)c(C)c1C1COCCN1C(=O)c1cnc(N)c(Cl)c1 (stereo unspecified) | -8.21
96 | Nc1cc2c(nn1)CCN(C(=O)CC1CCCC1)C2 | -6.31
97 | CC(NC(=O)c1cccs1)C(=O)NCc1cccnc1N1CCCCC1 (stereo unspecified) | -8.57
98 | O=C(Cc1ccccc1)N1CCN(Cc2noc(C3CC3)n2)CC1 | 1.15
99 | Cc1cc(C)n(C2CCCN(C(=O)c3cnc4onc(C)c4c3)C2)n1 (stereo unspecified) | 5.17
100 | Cn1cccc1C(=O)N1CCO[C@H]2[C@H](OCc3cccnc3)CC[C@@H]21 | 7.2
101 | Cn1cccc1C(=O)N1CC[C@@H]2[C@@H]1CC(=O)N2CCN1CCOCC1 | -7.41
102 | CN1CC(=O)N(c2ccsc2)CC12CCN(C(=O)Nc1ccccc1)C2 (stereo unspecified) | -78.7
103 | CC1c2ncc(Cn3cncn3)n2CCN1C1CCOCC1 (stereo unspecified) | 4.28
104 | CN(C)[C@@H]1CCN(CC2CC2)[C@H]1Cc1cnn(C)c1 | -76.9
105 | CC(C)(C)n1cc(CNC2CCN(C(=O)c3ccoc3)CC2)cn1 | 6.35
106 | COCCN1CC[C@H]2OCC[C@@H](C(=O)N3CCCO3)[C@H]2C1 | 4.55
107 | O=C(c1ccco1)N1CCCC2(CN(Cc3cccs3)CCO2)C1 (stereo unspecified) | -2.3
108 | O=C1CCCC2=C1C(c1ccccc1Cl)C1C(=O)NN=C1N2 (stereo unspecified) | -11.6
109 | CCCc1cc(N2CCC(NC3CCC(O)CC3)CC2)nc(C)n1 (stereo unspecified) | -4.35
110 | CC(C)c1cc(C(=O)N2C[C@@H]3CC[C@H]2CN(Cc2cccnc2)C3)no1 | 2.55
111 | COc1cc(N2C[C@H]3CC[C@@H](C2)N(CC2CCC2)C3=O)ncn1 | -1.15
